Reference: PMC12429009 (The FASEB Journal, 2025)
“Also recorded” adds a separate entry of the source. Where no end group is shown, it is not given here. The star is where a group is joined. 5FAM = O=C1OC2(c3ccc(O)cc3Oc3cc(O)ccc32)c2ccc(C(=O)*)cc21

Tests used:
[1] = target: T1, 14‐3‐3ζ WT (Homo sapiens, UniProt P63104); assay: LiP‐MS; format: binding; details: 500 μM ATPγS
T1 sequence (P63104 1-245): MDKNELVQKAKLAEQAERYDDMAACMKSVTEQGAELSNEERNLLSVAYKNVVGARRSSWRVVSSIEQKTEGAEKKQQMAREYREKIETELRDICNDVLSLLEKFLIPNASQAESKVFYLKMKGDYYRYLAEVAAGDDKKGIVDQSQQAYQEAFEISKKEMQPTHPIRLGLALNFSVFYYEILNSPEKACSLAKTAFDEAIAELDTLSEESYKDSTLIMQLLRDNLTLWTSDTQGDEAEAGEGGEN

[2] = target: T1, 14‐3‐3ζ WT; format: binding; details: FP, 25°C, 30 min; for effect on binding of mode 1 or mode 2 peptides to 14‐3‐3ζ: 1 mM ATP or ATPγS, peptide 62.5 nM, protein 8 to 0.0625 μM
Method in brief: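 Untagged recombinant 14‐3‐3ζ WT apoprotein (His‐tagged, expressed in E. coli BL21 DE3, Ni‐NTA then size exclusion, TEV‐cleaved) in 50 mM Na‐HEPES pH 8.0, 150 mM NaCl, 10% glycerol. N‐terminal FAM peptides fixed at 62.5 nM, protein titrated 8 to 0.0625 μM, ±1 mM ATP or ATPγS in binding buffer. 30 min at 25°C in the dark, then anisotropy read; K_D fitted.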

[3] = target: T2, 14‐3‐3ζ R55A (Homo sapiens, UniProt P63104, R55A); assay: ExoS peptide binding to 14‐3‐3ζ R55A by microscale thermophoresis, effect of ATP; details: MST; different concentrations of ATP
T2 sequence (P63104 1-245 R55A): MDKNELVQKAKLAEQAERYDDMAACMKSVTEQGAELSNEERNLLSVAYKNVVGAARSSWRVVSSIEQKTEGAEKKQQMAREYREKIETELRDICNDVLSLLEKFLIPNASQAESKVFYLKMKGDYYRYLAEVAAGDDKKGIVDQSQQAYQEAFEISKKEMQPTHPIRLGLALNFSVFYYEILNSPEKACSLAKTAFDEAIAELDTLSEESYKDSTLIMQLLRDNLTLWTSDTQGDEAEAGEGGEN
Method in brief: (§1)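 Purified untagged mutant 14‑3‑3ζ, starting at 32 μM, serially diluted 2‑fold in 10 μM FAM‑labeled peptide, in the FP binding buffer (50 mM Na‑HEPES pH 8.0, 150 mM NaCl, 10% glycerol), with ATP at several concentrations. Fluorescent counts and power set beforehand. Samples read in standard glass capillaries on a Monolith NT.115.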

[4] = target: T1, 14‐3‐3ζ WT; format: binding; details: MST
Method in brief: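 Labelled peptide binding by thermophoresis with recombinant, TEV‐cleaved 14‐3‐3ζ WT. Protein from 32 μM serially diluted 2‐fold with 10 μM FAM‐peptide in FP buffer (50 mM Na‐HEPES pH 8.0, 150 mM NaCl, 10% glycerol), at varied ATP concentrations. Fluorescence counts and power set per manufacturer. Standard glass capillaries; fit in instrument software.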

[5] = target: T3, 14‐3‐3ζ Y82A (Homo sapiens, UniProt P63104, Y82A); assay: ExoS peptide binding to 14‐3‐3ζ Y82A by microscale thermophoresis, effect of ATP; details: MST; different concentrations of ATP
T3 sequence (P63104 1-245 Y82A): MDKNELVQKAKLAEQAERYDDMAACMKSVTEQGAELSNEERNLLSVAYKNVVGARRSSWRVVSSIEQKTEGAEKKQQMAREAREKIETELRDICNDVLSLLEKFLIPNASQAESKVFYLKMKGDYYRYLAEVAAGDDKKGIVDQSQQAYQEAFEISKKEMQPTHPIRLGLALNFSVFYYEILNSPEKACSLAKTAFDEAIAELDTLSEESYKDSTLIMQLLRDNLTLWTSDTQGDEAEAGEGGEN
Method in brief: as §1

[6] = tested on: 14‐3‐3ζ E180A; format: binding, human; details: FP; 1 mM ATP; 5FAM‐labeled ExoS peptide 62.5 nM, 25°C, 30 min
Method in brief: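 Recombinant human 14‑3‑3ζ mutant, His‑tagged, expressed in E. coli BL21 DE3, purified by Ni‑NTA and size exclusion, tag removed with TEV, buffer‑exchanged into 50 mM Na‑HEPES pH 8.0, 150 mM NaCl, 10% glycerol. N‑terminal FAM‑peptide held at 62.5 nM, protein titrated 8 to 0.0625 μM, 1 mM ATP in binding buffer. 25°C, dark, 30 min; anisotropy change read; K_D fitted.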

[7] = target: T3, 14‐3‐3ζ Y82A; assay: ExoS peptide binding to Y82A by surface plasmon resonance, effect of ATPγS; details: SPR; 10 μM to 1 mM ATPγS with 10 μM peptide; HBS‐P pH 7.4; qualitative
Method in brief: (§2)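 Mutant 14‑3‑3ζ amine‑coupled to a CM5 chip at 4000 RU. ATPγS from 10 μM to 1 mM, together with 10 μM peptide, injected in HBS‑P (10 mM Na‑HEPES pH 7.4, 150 mM NaCl, 0.005% Tween‑20). RU changes on association and dissociation tracked; sensorgrams fitted to a 1:1 binding model.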

[8] = target: T2, 14‐3‐3ζ R55A; assay: ExoS peptide binding to R55A by surface plasmon resonance, effect of ATPγS; details: SPR; 10 μM to 1 mM ATPγS with 10 μM peptide; HBS‐P pH 7.4; qualitative
Method in brief: as §2

[9] = target: T1, 14‐3‐3ζ WT; assay: Peptide binding to 14‐3‐3ζ WT by surface plasmon resonance, effect of ATPγS; details: SPR, HBS‐P pH 7.4
Method in brief: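 Amine coupling of recombinant 14‐3‐3ζ WT onto a CM5 chip to 4000 RU. Analyte 10 μM peptide with 10 μM to 1 mM ATPγS in HBS‐P (10 mM Na‐HEPES pH 7.4, 150 mM NaCl, 0.005% v/v Tween‐20). RU change during association and dissociation recorded. Sensorgrams fitted to a 1:1 binding model; relative response compared across ATPγS concentrations.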

[10] = target: T4, 14-3-3ζ Y82A (human, UniProt P63104 1-245, Y82A); assay: MST
T4 sequence (looked up): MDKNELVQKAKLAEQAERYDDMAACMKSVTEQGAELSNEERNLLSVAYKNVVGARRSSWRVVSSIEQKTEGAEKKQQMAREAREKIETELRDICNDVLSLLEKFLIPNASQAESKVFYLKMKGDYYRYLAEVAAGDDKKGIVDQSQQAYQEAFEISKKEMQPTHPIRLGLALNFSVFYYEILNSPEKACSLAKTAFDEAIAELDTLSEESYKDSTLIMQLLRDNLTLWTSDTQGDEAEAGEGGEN

[11] = target: T5, 14-3-3ζ R55A (human, UniProt P63104 1-245, R55A); assay: MST
T5 sequence (looked up): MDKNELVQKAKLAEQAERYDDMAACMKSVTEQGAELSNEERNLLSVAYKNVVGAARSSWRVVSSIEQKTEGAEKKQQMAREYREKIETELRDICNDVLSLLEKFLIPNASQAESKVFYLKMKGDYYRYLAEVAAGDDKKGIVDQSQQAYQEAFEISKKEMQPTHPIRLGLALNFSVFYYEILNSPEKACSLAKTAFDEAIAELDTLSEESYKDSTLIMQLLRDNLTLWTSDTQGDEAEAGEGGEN

[12] = target: T6, 14-3-3ζ WT (human, UniProt P63104 1-245); assay: fluorescence polarisation
T6 sequence (looked up): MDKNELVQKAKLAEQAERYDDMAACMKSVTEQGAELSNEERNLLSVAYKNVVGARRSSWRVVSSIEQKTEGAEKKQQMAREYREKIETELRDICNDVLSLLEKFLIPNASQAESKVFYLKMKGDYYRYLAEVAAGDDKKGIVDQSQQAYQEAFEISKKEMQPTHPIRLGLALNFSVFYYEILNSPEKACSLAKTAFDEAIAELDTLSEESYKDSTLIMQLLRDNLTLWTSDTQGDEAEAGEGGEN

[13] = target: T7, 14-3-3ζ E180A (human, UniProt P63104 1-245, E180A); assay: fluorescence polarisation
T7 sequence (looked up): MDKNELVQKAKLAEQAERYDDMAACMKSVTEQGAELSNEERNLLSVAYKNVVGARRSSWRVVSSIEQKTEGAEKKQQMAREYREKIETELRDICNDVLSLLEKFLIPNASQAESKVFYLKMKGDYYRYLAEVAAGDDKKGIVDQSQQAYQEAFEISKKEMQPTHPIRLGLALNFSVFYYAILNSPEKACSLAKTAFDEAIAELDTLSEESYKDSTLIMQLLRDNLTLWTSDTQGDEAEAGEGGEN

[14] = target: T8, 14-3-3ζ WT (human), P63104; assay: native gel or EMSA; details: remark: other sources report otherwise
T8 chain: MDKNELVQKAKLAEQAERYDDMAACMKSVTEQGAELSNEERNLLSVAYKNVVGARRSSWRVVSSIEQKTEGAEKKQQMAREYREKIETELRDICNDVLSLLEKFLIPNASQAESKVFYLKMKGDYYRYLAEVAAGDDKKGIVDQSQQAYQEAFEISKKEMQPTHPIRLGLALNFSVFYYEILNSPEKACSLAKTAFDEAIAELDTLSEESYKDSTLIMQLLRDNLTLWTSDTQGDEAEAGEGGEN

[15] = tested on: 14‐3‐3τ; details: cited from earlier work

**Q.** What does the source list for `Nc1ncnc2c1ncn2[C@@H]1O[C@H](COP(=O)(O)OP(=O)(O)OP(=O)(O)O)[C@@H](O)[C@H]1O` [ATP]?
**A.** ATP binding site suggested by LiP‐MS [1]: there is a second ATP binding site at the dimer interface; effect on binding of mode 1 or mode 2 peptides to 14‐3‐3ζ [2]: no effect; effect on binding of ExoS peptide to 14‐3‐3ζ WT ([2]; 1 mM ATP, 5FAM‐labeled ExoS peptide 62.5 nM): marginally but reproducibly decreased; effect on binding of ExoS peptide to R55A [3]: did not affect the binding; type of inhibition of ExoS peptide binding ([4]; 14‐3‐3ζ WT, ATP at the dimer interface): as a non‐competitive inhibitor by binding to the dimer interface; effect on binding of phosphopeptide to ζWT ([4]; FAM‐labeled peptide): did not show any effect; effect on binding of ExoS peptide to ζWT ([4]; different concentrations of ATP): the binding of nonphosphorylated ExoS peptide decreased in the presence of ATP; also recorded: concentration‐dependent inhibition; effect on binding of ExoS peptide to Y82A [5]: did not affect the binding; effect on binding of ExoS peptide to E180A mutant [6]: marginally but reproducibly decreased

**Q.** With `Nc1ncnc2c1ncn2[C@@H]1O[C@H](CO[P@](=O)(O)O[P@](=O)(O)O[P@@](=O)(O)S)[C@@H](O)[C@H]1O` [ATPγS] as the molecule, how does the “ATP binding site suggested by LiP‐MS” value [1] read?
**A.** 81–91 residues which are part of the dimer interface, were exclusively protected by ATPγS

**Q.** What about the “protection against Proteinase K cleavage (SDS PAGE)” value ([1]; 25°C, 30 min, Proteinase K 1:100, 1 min at 25°C) of the same molecule?
**A.** protects the protein against proteolytic cleavage

**Q.** What about the “Log2 fold change of conformotypic peptide, ATPγS bound versus unbound” value ([1]; peptide YDDMAAC (19–25), C_SEMI, adjusted p 2.49E‐02) of the same molecule?
**A.** −1.0

**Q.** What about the “Log2 fold change of conformotypic peptide, ATPγS bound versus unbound” value ([1]; peptide YDDMAACMK (19–27), FULL_TRP, adjusted p 6.47E‐03) of the same molecule?
**A.** 1.8

**Q.** And the “effect on binding of mode 1 or mode 2 peptides to 14‐3‐3ζ” value [2]?
**A.** no effect

**Q.** And the “effect on binding of nonphosphopeptide ExoS to Y82A” value [7]?
**A.** definitive decrease

**Q.** What about the “effect on binding of nonphosphopeptide ExoS to R55A” value [8] of the same molecule?
**A.** definitive decrease

**Q.** And the “effect on binding of nonphosphopeptide ExoS to ζWT” value ([9]; 10 μM to 1 mM ATPγS with 10 μM peptide, qualitative)?
**A.** definitive decrease; also recorded: concentration‐dependent inhibition

**Q.** And the “effect on binding of mode 2 phosphopeptide to 14‐3‐3ζ WT” value ([9]; 1 mM ATPγS)?
**A.** did not show any effect

**Q.** Does 5FAM-QGLLDALDLAS [FAM-labeled nonphosphorylated ExoS peptide (5FAM-QGLLDALDLAS)] bind [10]?
**A.** binds

**Q.** Does 5FAM-QGLLDALDLAS [FAM-labeled nonphosphorylated ExoS peptide (5FAM-QGLLDALDLAS)] bind [11]?
**A.** binds

**Q.** Does 5FAM-QGLLDALDLAS [FAM-labeled nonphosphorylated ExoS peptide (5FAM-QGLLDALDLAS)] bind [12]?
**A.** binds

**Q.** Does 5FAM-QGLLDALDLAS [FAM-labeled nonphosphorylated ExoS peptide (5FAM-QGLLDALDLAS)] bind [13]?
**A.** binds

B1: 14-3-3ζ WT, P63104 1-245 (natural protein)
chain: MDKNELVQKAKLAEQAERYDDMAACMKSVTEQGAELSNEERNLLSVAYKNVVGARRSSWRVVSSIEQKTEGAEKKQQMAREYREKIETELRDICNDVLSLLEKFLIPNASQAESKVFYLKMKGDYYRYLAEVAAGDDKKGIVDQSQQAYQEAFEISKKEMQPTHPIRLGLALNFSVFYYEILNSPEKACSLAKTAFDEAIAELDTLSEESYKDSTLIMQLLRDNLTLWTSDTQGDEAEAGEGGEN
**Q.** Which stoichiometry N [14] does the source give for B1 here?
**A.** 2

B2: 14‐3‐3τ: 14‐3‐3 tau paralog (protein, UniProt P27348 1-245, looked up)
14-3-3 protein theta: MEKTELIQKAKLAEQAERYDDMATCMKAVTEQGAELSNEERNLLSVAYKNVVGGRRSAWRVISSIEQKTDTSDKKLQLIKDYREKVESELRSICTTVLELLDKYLIANATNPESKVFYLKMKGDYFRYLAEVACGDDRKQTIDNSQGAYQEAFDISKKEMQPTHPIRLGLALNFSVFYYEILNNPELACTLAKTAFDEAIAELDTLNEDSYKDSTLIMQLLRDNLTLWTSDSAGEECDAAEGAEN
**Q.** With B2 as the molecule, how does the ATP/ADP exchange activity [15] read?
**A.** has an ATP/ADP exchange activity
